Measured values published in ChEMBL document CHEMBL1157810, “Synthesis and evaluation of nitric oxide-releasing derivatives of farnesylthiosalicylic acid as anti-tumor agents” (Bioorg Med Chem, 2010).
Activity calls are given as the source filed them. The calls are words filed in the database; no cut-off is given here.

Assays:
[1] = tested on: U-251; test: Cytotoxicity against human U251 cells after 48 hrs by MTT assay; type: functional, cell-based; settings: U-251, 48 h
In short: (§1)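 Cells at 5–10 × 10³/well grown overnight in RPMI-1640, then exposed in triplicate to a concentration series for 48 h. MTT (1 mg/mL) added for the final 4 h, formazan dissolved in DMSO, read at 570 nm against 595 nm reference. Untreated cells served as negative control, 1% Triton-treated cells as positive control. Inhibition calculated relative to negative-control OD. IC50 taken as concentration giving 50% growth inhibition.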

[2] = Cytotoxicity against human U87 cells after 48 hrs by MTT assay; type: functional, cell-based, U-87MG ATCC; settings: U-87 MG; in short: as §1
[3] = tested on: SGC-7901; test: Cytotoxicity against human SGC7901 cells after 48 hrs by MTT assay; type: functional, cell-based; settings: SGC-7901, 48 h; in short: as §1
[4] = tested on: MCF7; test: Cytotoxicity against human MCF7 cells after 48 hrs by MTT assay; type: functional, cell-based; settings: MCF7, 48 h; in short: as §1
[5] = tested on: MDA-MB-231; test: Cytotoxicity against human MDA-MB-231 cells after 48 hrs by MTT assay; type: functional, cell-based; settings: MDA-MB-231, 48 h; in short: as §1
[6] = tested on: MCF7; test: Induction of NO production in human MCF7 cells at 100 uM after 30 to 300 mins by Griess assay; type: functional, cell-based
In short: (§2)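 Cells treated with compound at 100 µM. Nitrate/nitrite in cell lysates measured by Griess reaction at 540 nm over 30–300 min and quantified from a sodium nitrate standard curve. Diluent-treated cells gave background. Reported values are means of two experiments at 240 min post-treatment.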

[7] = tested on: MDA-MB-231; test: Induction of NO production in human MDA-MB-231 cells at 100 uM after 30 to 300 mins by Griess assay; type: functional, cell-based; in short: as §2
[8] = tested on: U-251; test: Induction of NO production in human U251 cells at 100 uM after 30 to 300 mins by Griess assay; type: functional, cell-based; in short: as §2
[9] = tested on: U-87MG ATCC; test: Induction of NO production in human U87 cells at 100 uM after 30 to 300 mins by Griess assay; type: functional, cell-based; in short: as §2
[10] = tested on: SGC-7901; test: Induction of NO production in human SGC7901 cells at 100 uM after 30 to 300 mins by Griess assay; type: functional, cell-based; in short: as §2
[11] = tested on: MDA-MB-231; test: Induction of NO production in human MDA-MB-231 cells at 100 uM after 30 to 300 mins by Griess assay in presence of hemoglobin; type: functional, cell-based
In short: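 MDA-MB-231 cells (5 × 10⁶/well) were treated in triplicate with 100 µM compound […], harvested and lysed. Lysates were mixed with Griess reagent for 30–300 min and absorbance read at 540 nm. Nitrate/nitrite was quantified against a sodium nitrate standard curve, with diluent-treated cells as background.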

[12] = tested on: MDA-MB-231; test: Inhibition of Ras activation in human MDA-MB-231 cells assessed as reduction in phosphorylated Akt levels at 5 uM after 8 hrs by Western blot; type: cell-based
In short: (§3)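 MDA-MB-231 cells at 1.5 × 10⁵/mL exposed to 1 or 5 µM compound or vehicle for 8 h, then harvested and lysed. Lysates resolved by SDS–PAGE and immunoblotted with antibodies to phospho-Akt (Ser473), phospho-ERK (Thr202/Tyr204), phospho-Raf (Ser259), total Akt, total ERK and β-actin. Detection by HRP-conjugated secondary antibodies and enhanced chemiluminescence. Blots representative of two experiments.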

[13] = tested on: MDA-MB-231; test: Inhibition of Ras activation in human MDA-MB-231 cells assessed as reduction in phosphorylated ERK levels at 5 uM after 8 hrs by Western blot; type: cell-based; in short: as §3
[14] = tested on: MDA-MB-231; test: Inhibition of Ras activation in human MDA-MB-231 cells assessed as reduction in phosphorylated Raf levels at 5 uM after 8 hrs by Western blot; type: cell-based; in short: as §3
[15] = tested on: MDA-MB-231; test: Cytotoxicity against human MDA-MB-231 cells after 24 hrs by MTT assay in presence of hemoglobin

| Structure (SMILES) | IC50 [1] | IC50 [2] | IC50 [3] | IC50 [4] | IC50 [5] | Activity [6] | Activity [7] | Activity [8] | Activity [9] | Activity [10] | Activity [11] | Activity [12] | Activity [13] | Activity [14] | Activity [15] |
| --- | --- | --- | --- | --- | --- | --- | --- | --- | --- | --- | --- | --- | --- | --- | --- |
| CNC(=O)c1cc(Oc2ccc(NC(=O)Nc3ccc(Cl)c(C(F)(F)F)c3)cc2)ccn1 [SORAFENIB] | 24.7 µM | 21.1 µM | 10.4 µM | 8.83 µM | 4.77 µM |  |  |  |  |  |  |  |  |  |  |
| CC(C)=CCC/C(C)=C/CC/C(C)=C/CSc1ccccc1C(=O)N[C@@H](Cc1ccccc1)C(=O)OCCOCCOc1no[n+]([O-])c1S(=O)(=O)c1ccccc1 | > 50 µM | > 50 µM | > 50 µM | > 50 µM | > 50 µM |  |  |  |  |  |  |  |  |  |  |
| CC(C)=CCC/C(C)=C/CC/C(C)=C/CSc1ccccc1C(=O)NCC(=O)OCCOCCOc1no[n+]([O-])c1S(=O)(=O)c1ccccc1 | 8.58 µM | 7.34 µM | 19.5 µM | 6.59 µM | 2.41 µM | Active | Active | Active | Active | Active |  |  |  |  |  |
| O=S(=O)(c1ccccc1)c1c(OCCOCCO)no[n+]1[O-] |  |  |  |  | 20.5 µM |  |  |  |  |  |  |  |  |  |  |
| CC(C)=CCC/C(C)=C/CC/C(C)=C/CSc1ccccc1C(=O)N[C@@H](C)C(=O)OC(C)CCOc1no[n+]([O-])c1S(=O)(=O)c1ccccc1 (stereo partly specified) | 15.3 µM | 20.4 µM | > 50 µM | 11.1 µM | 5.05 µM |  |  |  |  |  |  |  |  |  |  |
| CC(C)=CCC/C(C)=C/CC/C(C)=C/CSc1ccccc1C(=O)NCC(=O)OC(C)CCOc1no[n+]([O-])c1S(=O)(=O)c1ccccc1 (stereo unspecified) | 10.8 µM | 15.3 µM | 11.9 µM | 9.11 µM | 7.26 µM |  |  |  |  |  |  |  |  |  |  |
| CC(C)=CCC/C(C)=C/CC/C(C)=C/CSc1ccccc1C(=O)N[C@@H](Cc1ccccc1)C(=O)OC(C)CCOc1no[n+]([O-])c1S(=O)(=O)c1ccccc1 (stereo partly specified) | > 50 µM | > 50 µM | > 50 µM | > 50 µM | > 50 µM | Active | Active | Active | Active | Active |  |  |  |  |  |
| CC(C)=CCC/C(C)=C/CC/C(C)=C/CSc1ccccc1C(=O)N1CCC[C@H]1C(=O)OC(C)CCOc1no[n+]([O-])c1S(=O)(=O)c1ccccc1 (stereo partly specified) | 7.93 µM | 8.47 µM | 13.9 µM | 6.5 µM | 1.54 µM |  |  |  |  |  |  |  |  |  |  |
| CC(C)=CCC/C(C)=C/CC/C(C)=C/CSc1ccccc1C(=O)N[C@@H](C)C(=O)OCCOCCOc1no[n+]([O-])c1S(=O)(=O)c1ccccc1 | 8.04 µM | 18.1 µM | 11.3 µM | 7.68 µM | 4.21 µM | Active | Active | Active | Active | Active | inactive | Active | Active | Active | inactive |
| CC(C)=CCC/C(C)=C/CC/C(C)=C/CSc1ccccc1C(=O)N[C@@H](C)C(=O)OCCCCOc1no[n+]([O-])c1S(=O)(=O)c1ccccc1 | 7.95 µM | 26.4 µM | 44.6 µM | 8.68 µM | > 50 µM |  |  |  |  |  |  |  |  |  |  |
| CC(C)=CCC/C(C)=C/CC/C(C)=C/CSc1ccccc1C(=O)N1CCC[C@H]1C(=O)OCCOCCOc1no[n+]([O-])c1S(=O)(=O)c1ccccc1 | 4.83 µM | 12.9 µM | 7.86 µM | 8.77 µM | 3.16 µM | Active | Active | Active | Active | Active |  |  |  |  |  |
| CC(C)=CCC/C(C)=C/CC/C(C)=C/CSc1ccccc1C(=O)O [SALIRASIB] | 46.9 µM | 54 µM | 37.7 µM | 46.8 µM | 51.2 µM |  |  |  |  |  |  | inactive | inactive | inactive |  |
| CC(C)=CCC/C(C)=C/CC/C(C)=C/CSc1ccccc1C(=O)N[C@@H](Cc1ccccc1)C(=O)OCC#CCOc1no[n+]([O-])c1S(=O)(=O)c1ccccc1 | > 50 µM | > 50 µM | > 50 µM | > 50 µM | > 50 µM |  |  |  |  |  |  |  |  |  |  |
| CC(C)=CCC/C(C)=C/CC/C(C)=C/CSc1ccccc1C(=O)N[C@@H](C)C(=O)OCC#CCOc1no[n+]([O-])c1S(=O)(=O)c1ccccc1 | 7.31 µM | 5.18 µM | 11.4 µM | 5.03 µM | 1.01 µM |  |  |  |  |  |  |  |  |  |  |
| O=S(=O)(c1ccccc1)c1c(OCCCCO)no[n+]1[O-] |  |  |  |  | 9.87 µM |  |  |  |  |  |  |  |  |  |  |
| CC(C)=CCC/C(C)=C/CC/C(C)=C/CSc1ccccc1C(=O)NCC(=O)OCC#CCOc1no[n+]([O-])c1S(=O)(=O)c1ccccc1 | 11.7 µM | 14.8 µM | 11.4 µM | 6.91 µM | 7.23 µM | Active | Active | Active | Active | Active |  |  |  |  |  |
| CC(C)=CCC/C(C)=C/CC/C(C)=C/CSc1ccccc1C(=O)NCC(=O)OCCCCOc1no[n+]([O-])c1S(=O)(=O)c1ccccc1 | 28.2 µM | > 50 µM | > 50 µM | 25.1 µM | 9.99 µM |  |  |  |  |  |  |  |  |  |  |
| CC(C)=CCC/C(C)=C/CC/C(C)=C/CSc1ccccc1C(=O)N[C@@H](Cc1ccccc1)C(=O)OCCCCOc1no[n+]([O-])c1S(=O)(=O)c1ccccc1 | > 50 µM | > 50 µM | > 50 µM | > 50 µM | > 50 µM |  |  |  |  |  |  |  |  |  |  |
| O=S(=O)(c1ccccc1)c1c(OCC#CCO)no[n+]1[O-] |  |  |  |  | 6.97 µM |  |  |  |  |  |  |  |  |  |  |
| CC(C)=CCC/C(C)=C/CC/C(C)=C/CSc1ccccc1C(=O)N1CCC[C@H]1C(=O)OCCCCOc1no[n+]([O-])c1S(=O)(=O)c1ccccc1 | 6.99 µM | 9 µM | 22.5 µM | 7.47 µM | 3.14 µM |  |  |  |  |  |  |  |  |  |  |
